In PMC3677025 (Pharmacological research : the official journal of the …, 2012):
Where “and” joins values, the source holds several entries; their conditions need not be identical. Equal values may be shown once.

Experiments:
EphA4 = EphA4 (Mus musculus, UniProt Q03137); test: EphA4 AP binding to immobilized KYL peptide
Method in brief: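 Biotinylated KYL peptide (biotin on the lysine of a C-terminal GSGSK linker) was captured on streptavidin-coated wells, with coating in borate buffer pH 8.7. Test compound (10 μM in 1% DMSO for screening; varied concentrations for confirmation) was added with ~0.35 nM mouse EphA4 ectodomain–AP from NIH3T3 supernatant in TBST. Bound AP was read at 405 nm with 1 mg/ml p-nitrophenylphosphate in SEAP buffer pH 9.8, minus AP-only background. Percent inhibition was taken relative to no-compound wells.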

EphB4 = molecular target: T1, EphB4 (Mus musculus, UniProt P54761); test: Ephrin-B2 Fc-induced EphB4 tyrosine phosphorylation in B16 melanoma cells; type: cell-based; details: relative to EphA2 and EphA4
T1 sequence (P54761 16-987): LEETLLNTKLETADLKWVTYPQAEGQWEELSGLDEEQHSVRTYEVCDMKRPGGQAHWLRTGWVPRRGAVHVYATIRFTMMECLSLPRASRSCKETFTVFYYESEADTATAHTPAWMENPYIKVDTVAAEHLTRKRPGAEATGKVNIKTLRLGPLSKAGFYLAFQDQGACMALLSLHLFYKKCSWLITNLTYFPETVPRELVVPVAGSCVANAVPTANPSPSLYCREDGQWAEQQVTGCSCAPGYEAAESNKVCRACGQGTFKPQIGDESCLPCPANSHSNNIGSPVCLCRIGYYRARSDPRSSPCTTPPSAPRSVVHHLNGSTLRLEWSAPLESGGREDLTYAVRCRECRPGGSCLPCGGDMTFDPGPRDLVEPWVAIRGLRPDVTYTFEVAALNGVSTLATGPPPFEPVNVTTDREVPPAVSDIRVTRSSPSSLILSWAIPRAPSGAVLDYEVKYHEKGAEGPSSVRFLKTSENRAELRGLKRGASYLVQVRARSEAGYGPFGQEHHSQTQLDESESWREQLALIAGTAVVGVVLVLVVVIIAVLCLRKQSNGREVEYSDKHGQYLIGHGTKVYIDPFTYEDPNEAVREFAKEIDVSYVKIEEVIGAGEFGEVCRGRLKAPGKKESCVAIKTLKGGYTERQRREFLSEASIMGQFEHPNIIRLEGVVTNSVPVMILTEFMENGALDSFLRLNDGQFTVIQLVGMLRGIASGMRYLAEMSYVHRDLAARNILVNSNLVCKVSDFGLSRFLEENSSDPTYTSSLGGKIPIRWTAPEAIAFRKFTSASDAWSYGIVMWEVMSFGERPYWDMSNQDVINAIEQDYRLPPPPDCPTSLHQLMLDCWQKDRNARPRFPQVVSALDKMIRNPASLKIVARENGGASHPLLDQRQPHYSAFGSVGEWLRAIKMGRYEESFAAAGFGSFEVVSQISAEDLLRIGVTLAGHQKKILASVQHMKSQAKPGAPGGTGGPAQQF
Method in brief: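 Cells were serum-starved 1–2 h and pretreated 15 min with test compound (DMSO ≤0.4% final). They were then stimulated 20 min with compound present: COS cells with 0.8 μg/mL ephrin-B2 Fc, and B16 melanoma cells with 1.5 μg/mL anti-Fc-preclustered ephrin-B2 Fc, or Fc control. Lysates were made in modified RIPA. EphB2 (COS; 7 μg antibody) or EphB4 (B16; 20 μg antibody) was immunoprecipitated, probed for phosphotyrosine, then reprobed for the receptor.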

[1] = test system: EphA4 ephrin-binding domain mutants; test: Wild-type and mutant EphA4 AP binding to immobilized ephrin-A5 Fc; set-up: species or system human; details: EphA4 AP mutants vs wild-type
Method in brief: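 Wild-type and point-mutant human EphA4 ephrin-binding domains fused to alkaline phosphatase were added at 0.01 nM final to wells precoated with protein A and ephrin-A5 Fc, with or without test compound. Bound AP was read with p-nitrophenylphosphate. IC50 values from 2–3 separate experiments were compared with wild-type by one-way ANOVA and Dunnett's post-hoc test.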

EphB2 = test: ELISA, ephrin-B2 AP binding to immobilized EphB2 Fc; details: concentrations up to 200 μM
Method in brief: (§1)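 Eph receptor Fc fusions were immobilized at 1 μg/ml in TBST on protein A-coated wells. Diluted ephrin AP fusion supernatant from transiently transfected HEK293 cells was added for 2 h with or without test compound; for IC50 it was at approximately 0.01 nM. Bound AP was read with p-nitrophenylphosphate, minus Fc-only background. IC50 came from a variable-slope log(inhibitor)–response fit, bottom constrained to 0.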

HUVECs = test: Capillary-like tube formation assay, HUVECs on Matrigel; type: cell-based, human; details: 18 hours
Method in brief: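 HUVECs (2.3 × 10⁴) were seeded on Matrigel-precoated wells in complete HUVEC medium containing test compound or DMSO control and grown for 18 h. Polygons were counted from phase-contrast images, 2–4 pictures from each of 3–6 wells. Counts were compared with DMSO-only wells by one-way ANOVA with Dunnett's post-hoc test.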

EphA2 [2] = molecular target: T2, EphA2 (Homo sapiens, UniProt P29317); test: Ephrin-A1 Fc-induced EphA2 phosphorylation in HUVECs; type: cell-based; details: at 50 μM
Method in brief: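 HUVECs were serum-starved 1–2 h and preincubated 15 min with 50 μM test compound (DMSO ≤0.4% final). They were then stimulated 20 min with 0.25 μg/mL ephrin-A1 Fc plus 1.5 μg/mL ephrin-B2 Fc (preclustered with 3-fold anti-Fc), or Fc, with compound present. Lysates were made in modified RIPA with NaF and pervanadate. EphA2 (1 μg antibody) and EphB4 (20 μg antibody) immunoprecipitates were immunoblotted for phosphotyrosine; lysates were probed for receptors and β-actin.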

EphB6 = test: ELISA, ephrin-B2 AP binding to immobilized EphB6 Fc; details: read-out: IC50, inhibition of ephrin binding to EphB6
Method in brief: as §1

EphA2 [3] = molecular target: T2, EphA2; test: Ephrin-A1 Fc-induced EphA2 tyrosine phosphorylation in PC3 cells; type: cell-based; details: read-out: IC50, EphA2 tyrosine phosphorylation, 0.25 μg/mL ephrin-A1 Fc, ELISA
Method in brief: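 PC3 cells were serum-starved 1 h, given test compound (final DMSO ≤0.4%) for 15 min, then ephrin-A1 Fc for 20 min with compound still present. Lysis was in modified RIPA with NaF and pervanadate. Lysates were split for phospho and total EphA2 ELISA: anti-EphA2 extracellular capture, anti-phosphotyrosine or anti-cytoplasmic EphA2 detection, ABTS read at A405. IC50 was fitted to values normalized to ephrin-only cells.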

T2 sequence (P29317 24-976): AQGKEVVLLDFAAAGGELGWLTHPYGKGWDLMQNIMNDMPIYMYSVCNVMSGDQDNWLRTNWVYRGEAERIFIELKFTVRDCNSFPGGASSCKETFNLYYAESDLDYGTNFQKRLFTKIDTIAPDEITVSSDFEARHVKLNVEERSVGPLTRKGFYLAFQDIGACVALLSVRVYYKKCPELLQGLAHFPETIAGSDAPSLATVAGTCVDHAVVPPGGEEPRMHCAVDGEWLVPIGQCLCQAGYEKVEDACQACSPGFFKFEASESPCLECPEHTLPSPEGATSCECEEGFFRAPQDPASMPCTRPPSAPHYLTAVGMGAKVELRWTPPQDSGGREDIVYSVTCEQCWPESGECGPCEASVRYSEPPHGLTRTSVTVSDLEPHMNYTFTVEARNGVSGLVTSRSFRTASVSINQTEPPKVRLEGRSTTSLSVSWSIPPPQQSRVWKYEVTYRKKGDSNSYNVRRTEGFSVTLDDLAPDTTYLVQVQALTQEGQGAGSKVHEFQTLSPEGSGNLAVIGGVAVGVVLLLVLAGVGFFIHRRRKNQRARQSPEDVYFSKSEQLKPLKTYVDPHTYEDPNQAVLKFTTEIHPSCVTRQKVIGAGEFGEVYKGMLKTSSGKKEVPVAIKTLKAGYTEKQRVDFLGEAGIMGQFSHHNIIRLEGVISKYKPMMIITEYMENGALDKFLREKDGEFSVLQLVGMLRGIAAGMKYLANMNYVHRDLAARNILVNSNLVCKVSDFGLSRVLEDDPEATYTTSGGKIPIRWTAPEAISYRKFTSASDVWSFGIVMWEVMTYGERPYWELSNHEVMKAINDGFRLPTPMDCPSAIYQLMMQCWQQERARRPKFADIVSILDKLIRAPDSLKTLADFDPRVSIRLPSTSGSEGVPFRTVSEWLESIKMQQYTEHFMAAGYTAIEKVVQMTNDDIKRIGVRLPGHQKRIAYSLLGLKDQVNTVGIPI
Chain of EphA4 (Q03137 20-547 limits assumed): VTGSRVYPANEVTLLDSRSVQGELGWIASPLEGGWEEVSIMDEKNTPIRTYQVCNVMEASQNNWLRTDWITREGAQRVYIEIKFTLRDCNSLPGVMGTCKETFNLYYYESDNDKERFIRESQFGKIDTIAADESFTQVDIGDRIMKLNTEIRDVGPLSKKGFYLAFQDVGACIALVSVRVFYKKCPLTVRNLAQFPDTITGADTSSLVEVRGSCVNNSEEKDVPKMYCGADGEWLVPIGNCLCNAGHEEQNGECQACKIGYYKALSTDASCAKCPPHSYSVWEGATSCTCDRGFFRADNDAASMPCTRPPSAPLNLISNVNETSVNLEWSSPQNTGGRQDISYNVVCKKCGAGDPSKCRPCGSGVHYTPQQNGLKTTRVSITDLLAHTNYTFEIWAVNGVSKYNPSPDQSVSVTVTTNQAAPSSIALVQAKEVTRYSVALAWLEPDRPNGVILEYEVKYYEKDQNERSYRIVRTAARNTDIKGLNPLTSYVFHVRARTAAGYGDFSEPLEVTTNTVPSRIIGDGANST

O=C(Oc1cc(O)cc2c1C[C@@H](OC(=O)c1cc(O)c(O)c(O)c1)[C@@H](c1cc(O)c(O)c(O)c1)O2)c1cc(O)c(O)c(O)c1 [epigallocatechin-3,5-digallate]
IC50 (EphA4; read-out: IC50 ± SE EphA4 KYL): 1.5 ± 0.13 µM
(% Inhib.) EphA4 KYL (EphA4; screen, compounds at 10 μM): 58%
inhibition of EphB4 phosphorylation (EphB4): at higher concentrations
effect of other EphA4 mutations, such as D123A, on inhibitory activity [1]: did not detectably affect
inhibition of EphB2-ephrin interaction (EphB2): does not target
inhibition of EphB2-ephrin interaction (EphB2; listed as Epigallocatechin-3,5-digallate): no inhibition
capillary-like tube formation (HUVECs; 20 μM to 200 μM): dose-dependent inhibitory effect
capillary-like tube formation (HUVECs; at 50 μM): inhibit
EphA2 phosphorylation in HUVECs (EphA2 [2]): strongly inhibits
IC50 (EphB6): < 10 µM
IC50 (EphA2 [3]): 90 µM and ~90 µM
